M1 agonist – M1 muscarinic receptor agonists, primary screen, CHO-M1 cells, Fluo-4 calcium, agonist mode | Muscarinic acetylcholine receptor M1 | Fluo-4 calcium fluorescence; hits give high values | B-score at 10 µM | 3% of 64,000 active | AID 626, 2007;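 active = fluorescence rise, raw or as B-score row- and column-corrected plate score, outside the 99.7% band of its plate's samples, either direction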
Jurkat viability – cytotoxicity toward Jurkat T cells, primary screen, cytotoxicity control, cell-based, Jurkat E6.1, 60K MLSMR library; Jurkat E6.1 viability, ATP luminescence, 48 h; inhibition, % at 4 µM; 1.2% of 56,000 active; AID 463, 2006;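 active = inhibition above the mean inhibition of all tested compounds plus 3 SD, cut at about 28% in these data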
S1P3 ag – human S1P3 receptor agonists, primary screen, cell-based, primary and confirmation, NFAT-BLA reporter. AID 373, 2006. 0.1% of 60,000 active. S1P3 NFAT-BLA reporter cells, agonism, FRET ratio; relative to 1 µM S1P, basal subtracted. activation, % at 4.5 µM. Sphingosine 1-phosphate receptor 3 (Homo sapiens), Q99500;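 active = activation above the screen-wide mean plus 3 SD, cut at about 4.5% in these data, passing the limit was not always enough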
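material = human S1P3 NFAT-BLA reporter CHO cells | schedule = 4 h compound at 37 °C, 2 h substrate at RT | measured by = fluorescent BLA substrate, ex 405 nm, em 460/535 nm ratio | controls = 1 µM S1P reference | replication = primary once, confirmation triplicate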
JNK3 blocker – JNK3 kinase activity inhibitors, primary screen, biochemical, human, purified enzyme; Mitogen-activated protein kinase 10 (Homo sapiens), P53779; 0.61% of 60,000 active; HTS; inhibition, % at 8 µM; AID 746, 2007; in the data active = inhibition above about 17%
S1P1 ag-PAM – S1P1 agonists and agonism potentiators, primary screen, cell-based, primary and confirmation screens, CRE-bla reporter; Sphingosine 1-phosphate receptor 1 (Homo sapiens), P21453; S1P1 CRE-bla cells, forskolin, beta-lactamase FRET, potentiator mode; S1P1 agonist co-added at EC20, 2 nM; 100% = saturating reference agonist, 0% = basal; activation, % at 9.5 µM; 0.57% of 56,000 active;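 active = activation above a cutoff set at the mean activation of all tested compounds plus 3 SD, cut at about 54% in these data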;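 also: forskolin at 4 µM as EC80 and the EC20 agonist is SEW2871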
Target sequence (P21453 whole entry, looked up): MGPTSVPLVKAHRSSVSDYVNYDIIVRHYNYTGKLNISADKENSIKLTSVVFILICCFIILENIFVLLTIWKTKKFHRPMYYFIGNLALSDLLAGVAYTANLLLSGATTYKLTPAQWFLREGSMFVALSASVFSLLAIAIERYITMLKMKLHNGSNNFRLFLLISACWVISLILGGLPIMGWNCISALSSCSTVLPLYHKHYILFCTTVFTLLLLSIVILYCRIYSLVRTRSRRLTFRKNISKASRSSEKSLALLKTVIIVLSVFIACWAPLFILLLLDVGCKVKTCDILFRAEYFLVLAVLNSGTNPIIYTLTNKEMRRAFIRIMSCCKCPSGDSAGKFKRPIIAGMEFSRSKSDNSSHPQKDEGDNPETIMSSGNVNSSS
M1 antagonist – antagonists of rat M1 muscarinic receptor; Muscarinic acetylcholine receptor M1 (Rattus norvegicus), P08482; CHO-M1 cells, Fluo-4 calcium, ACh EC80 antagonist mode; hits give low values; B-score at 10 µM; 3.4% of 64,000 active;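 active = calcium fluorescence response, raw or row-and-column corrected B-score, differing from the plate sample mean either way at a set confidence level, mostly lower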
M1 ag confirm – rat M1 muscarinic receptor agonists, confirmation, CHO-M1 cells, Fluo-4 calcium, duplicate retest; shares compounds with M1 agonist; Fluo-4 calcium fluorescence, agonist mode; actives lie on both sides; fluorescence change (max-min) at 10 µM; 19% of 1,700 active; AID 1488, 2009;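 active = fluorescence change differs from the solvent-only DMSO control mean at a set confidence level in both duplicate runs; inconclusive = differs from solvent-only control mean in just one of two runs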;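 also: an EC20 dose of acetylcholine follows compound addition during the same imaging run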
M4 agonist ctr – agonist activity at rat M4 receptor, confirmation, counter-screen for M1 allosteric modulator project, cell-based, agonist mode; shares compounds with M1 agonist; CHO M4/Gqi5 cells, Fluo-4 calcium fluorescence; actives lie on both sides; fluorescence change (max-min) at 10 µM; 9% of 1,700 active;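 active = fluorescence change differing from the plate's solvent-only control wells at 99.7% confidence in both duplicates, whether higher or lower; inconclusive = differs from solvent controls in only one of two duplicates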
Of the large screens only hits and unclear results are named; the others gave an inactive call (follow-up assays come after a bar, where shown). Compounds with a hit are over-represented: about 7.4% of the library has one in this group of screens.

Clc1ccc(-n2nnnc2SCc2c(-c3ccccc3)nc3sccn23)cc1	none
C=CCOC(=O)C(C#N)c1nc2ccccc2nc1N1CCC(C(=O)OCC)CC1 (stereo not drawn)	M1 agonist 5.1 (no result: Jurkat viability) | M1 ag confirm inactive | M4 agonist ctr inconclusive
CCOC(=O)Nc1ccc(OC)cc1S(=O)(=O)N1CCCCC1	none
CCOC(=O)Nc1ccc2c(c1)N(C(=O)N(C)C)c1ccccc1CC2	none
O=C(Nc1ccc(Nc2ccccc2)cc1)C1CC1	none
C=C(C)Cn1c(=O)c2c(nc3n2CCN3c2cccc(Cl)c2C)n(C)c1=O	M1 agonist 3 | M1 ag confirm inactive | M4 agonist ctr inactive
CCN(C(=O)c1ccc(C(C)(C)C)cc1)c1nnc(Cn2nnc3ccccc32)s1	M1 agonist 3.2, Jurkat viability 101, S1P1 ag-PAM 130 | M1 ag confirm inconclusive | M4 agonist ctr inactive
CN(c1ccccc1C(=O)O)S(C)(=O)=O	none
CCc1cc2cccc(C)c2nc1SCC(=O)N1CCN(C(=O)c2ccco2)CC1	M1 agonist 2.5 | M1 ag confirm inactive | M4 agonist ctr inactive
CC(C)Cn1c2c(c(O)c(C(=O)Nc3ccc(F)cc3)c1=O)CCCC2	M1 agonist 3 | M1 ag confirm inconclusive | M4 agonist ctr inactive
CCC(=O)Nc1nnc(-c2ccco2)o1	none
O=C(O)C1CCC(=O)N1C1CCCC1 (stereo not drawn)	M1 agonist 5 | M1 ag confirm -29 | M4 agonist ctr inconclusive
CS(=O)(=O)N1CCc2cc(S(=O)(=O)Nc3ccc4c(c3)OCCO4)ccc21	M1 agonist 1.8, Jurkat viability 28 | M1 ag confirm inactive | M4 agonist ctr inactive
Cc1c(C(=O)NCC2COc3ccccc3O2)oc2ccc(S(=O)(=O)N3CCOCC3)cc12 (stereo not drawn)	M1 agonist 16, M1 antagonist -2.42 (no result: Jurkat viability, S1P3 ag, JNK3 blocker, S1P1 ag-PAM) | M1 ag confirm inactive | M4 agonist ctr inconclusive
O=C(NCCN1Cc2ccccc2C1=O)c1cccs1	none
CC(C)N1C(=O)C2C(c3ccccc3O)NC(C)(C(=O)O)C2C1=O (stereo not drawn)	none
CCCC(=O)Nc1nc2ccc(OCC)cc2s1	none
CCc1nc2ccccc2n1CC(=O)N1CCN(S(=O)(=O)c2cccc(C(F)(F)F)c2)CC1	M1 agonist 4.63 | M1 ag confirm inactive | M4 agonist ctr inactive
Cn1c(=O)c2c(ncn2CC(=O)Nc2cc(Cl)c(Cl)cc2Cl)n(C)c1=O	none
O=C(CCn1nc(-c2ccccc2)ccc1=O)N1CCN(c2ccccn2)CC1	M1 agonist 3.9 | M1 ag confirm inactive | M4 agonist ctr inactive
Cc1oc(-c2ccccc2F)nc1CS(=O)(=O)CC(=O)NCc1ccco1	none
CCN1C(=O)c2cccc3c(NC(=O)c4ccc5c(c4)OCCO5)ccc1c23	M1 agonist 9 | M1 ag confirm inactive | M4 agonist ctr 134
COC(=O)c1ccc(C(=O)OC)c(NC(=O)CCC(=O)O)c1	M1 agonist 4.2 | M1 ag confirm inactive | M4 agonist ctr inactive
CCOc1ccc(/C=c2\sc3nc(-c4ccco4)nn3c2=O)cc1OCC	M1 agonist 105 | M1 ag confirm inconclusive | M4 agonist ctr inactive

Source: PubChem (several laboratories)
